The source made the active and inactive calls. The rule behind the calls is not given here. Some results are limits rather than exact numbers.

One assay concerns A549. Briefly: Antiproliferative activity against human A549 cells assessed as reduction in cell viability after 72 hrs by MTT assay. The format is functional, cell-based. Particulars: A549, 72 h. The procedure, abridged: (§1)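 MTT assay over 72 h, compounds at 64, 16, 4, 1, 0.25, 0.0625 and 0.015625 μM. MTT solution (5 mg/mL) and DMSO added afterwards, 10 min at room temperature, absorbance read at 490 nm. IC50 calculated as the mean ± SD of three independent experiments.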
For orientation: Tetrazolium assays rely on reduction of a dye to a coloured formazan, in cell work by metabolically active cells.
The term IC50 denotes the concentration at which inhibition is half-maximal. On to `C=C1C(=O)[C@@]23C(=O)OC[C@]4(C(=O)CCC(C)(C)[C@H]4C=O)[C@@H]2CC[C@@H]1[C@H]3OC(=O)CCCCC1CCSS1` (stereo partly drawn), for which the IC50 came out at 7.92 µM.

In the case of `C=C1C(=O)[C@@]23C(=O)OC[C@]4([C@@H](OC(C)=O)CCC(C)(C)[C@H]4C=O)[C@@H]2CC[C@@H]1[C@H]3OC(=O)CCCC(=O)Oc1ccc(-c2cc(=S)ss2)cc1`, the IC50 came to 14.8 µM.

As to `C=C1C(=O)[C@]23[C@H](OC(=O)c4ccccc4C(=O)Oc4ccc(-c5cc(=S)ss5)cc4)[C@H]1CC[C@H]2[C@@]12CO[C@]3(O)[C@@H](O)[C@@H]1C(C)(C)CC[C@@H]2OC(C)=O`, the 50% inhibitory concentration (IC50) worked out at 16.7 µM.

Turning to `O=C(O)CCCCC1CCSS1` (stereo not drawn) [LIPOIC ACID, ALPHA], the IC50 is over 50 µM.

With `Oc1ccc(-c2cc(=S)ss2)cc1`, the IC50 is over 50 µM.

Another assay concerns SGC-7901. Description: Antiproliferative activity against human SGC7901 cells assessed as reduction in cell viability after 72 hrs by MTT assay. Type of assay: functional, cell-based. Particulars: SGC-7901, 72 h. An outline of the steps:
as §1
Turning to `C=C1C(=O)[C@@]23C(=O)OC[C@]4(C(=O)CCC(C)(C)[C@H]4C=O)[C@@H]2CC[C@@H]1[C@H]3OC(=O)CCCCC1CCSS1` (stereo partly drawn), the concentration for half-maximal inhibition (IC50) is 6.43 µM.

Take `C=C1C(=O)[C@@]23C(=O)OC[C@]4([C@@H](OC(C)=O)CCC(C)(C)[C@H]4C=O)[C@@H]2CC[C@@H]1[C@H]3OC(=O)CCCC(=O)Oc1ccc(-c2cc(=S)ss2)cc1`: the IC50 came out at 7.66 µM.

Consider `C=C1C(=O)[C@]23[C@H](OC(=O)c4ccccc4C(=O)Oc4ccc(-c5cc(=S)ss5)cc4)[C@H]1CC[C@H]2[C@@]12CO[C@]3(O)[C@@H](O)[C@@H]1C(C)(C)CC[C@@H]2OC(C)=O`, for which the IC50 amounted to 12.4 µM.

With `O=C(O)CCCCC1CCSS1` (stereo not drawn) [LIPOIC ACID, ALPHA], the half-inhibitory concentration (IC50) was over 50 µM.

For `Oc1ccc(-c2cc(=S)ss2)cc1`, the IC50 is over 50 µM.

For another assay, the system named is K562. Description: Antiproliferative activity against human K562 cells assessed as reduction in cell viability after 72 hrs by MTT assay. Type of assay: functional, cell-based. The conditions noted are these: K562, 72 h. The procedure, abridged: as §1
With `C=C1C(=O)[C@@]23C(=O)OC[C@]4(C(=O)CCC(C)(C)[C@H]4C=O)[C@@H]2CC[C@@H]1[C@H]3OC(=O)CCCCC1CCSS1` (stereo partly drawn), the 50% inhibitory concentration (IC50) is 2.59 µM.

In the case of `C=C1C(=O)[C@@]23C(=O)OC[C@]4([C@@H](OC(C)=O)CCC(C)(C)[C@H]4C=O)[C@@H]2CC[C@@H]1[C@H]3OC(=O)CCCC(=O)Oc1ccc(-c2cc(=S)ss2)cc1`, the 50% inhibitory concentration (IC50) is 3.27 µM.

With `C=C1C(=O)[C@]23[C@H](OC(=O)c4ccccc4C(=O)Oc4ccc(-c5cc(=S)ss5)cc4)[C@H]1CC[C@H]2[C@@]12CO[C@]3(O)[C@@H](O)[C@@H]1C(C)(C)CC[C@@H]2OC(C)=O`, the IC50 was determined as 11.4 µM.

In the case of `O=C(O)CCCCC1CCSS1` (stereo not drawn) [LIPOIC ACID, ALPHA], the 50% inhibitory concentration (IC50) is over 50 µM.

Take `Oc1ccc(-c2cc(=S)ss2)cc1`: the IC50 was over 50 µM.

For another assay, the system named is Bel-7402. Description: Antiproliferative activity against human Bel7402 cells assessed as reduction in cell viability after 72 hrs by MTT assay. The conditions noted are these: Bel-7402, 72 h. The format is functional, cell-based. The procedure, abridged:
as §1
Regarding `C=C1C(=O)[C@@]23C(=O)OC[C@]4(C(=O)CCC(C)(C)[C@H]4C=O)[C@@H]2CC[C@@H]1[C@H]3OC(=O)CCCCC1CCSS1` (stereo partly drawn), the IC50 came to 2.56 µM.

As for `C=C1C(=O)[C@@]23C(=O)OC[C@]4([C@@H](OC(C)=O)CCC(C)(C)[C@H]4C=O)[C@@H]2CC[C@@H]1[C@H]3OC(=O)CCCC(=O)Oc1ccc(-c2cc(=S)ss2)cc1`, the IC50 was found to be 4.59 µM.

In the case of `C=C1C(=O)[C@]23[C@H](OC(=O)c4ccccc4C(=O)Oc4ccc(-c5cc(=S)ss5)cc4)[C@H]1CC[C@H]2[C@@]12CO[C@]3(O)[C@@H](O)[C@@H]1C(C)(C)CC[C@@H]2OC(C)=O`, the IC50 worked out at 7.68 µM.

Regarding `O=C(O)CCCCC1CCSS1` (stereo not drawn) [LIPOIC ACID, ALPHA], the IC50 is over 50 µM.

For the compound `Oc1ccc(-c2cc(=S)ss2)cc1`, the IC50 is over 50 µM.

The test system of the next assay is L02. Briefly: Cytotoxicity against human L02 cells assessed as reduction in cell viability after 72 hrs by MTT assay. Type of assay: cell-based. The conditions noted are these: L02, 72 h. An outline of the steps: as §1
For the compound `C=C1C(=O)[C@@]23C(=O)OC[C@]4(C(=O)CCC(C)(C)[C@H]4C=O)[C@@H]2CC[C@@H]1[C@H]3OC(=O)CCCCC1CCSS1` (stereo partly drawn), the half-maximal inhibitory concentration (IC50) turned out to be 19.9 µM.

For `C=C1C(=O)[C@@]23C(=O)OC[C@]4([C@@H](OC(C)=O)CCC(C)(C)[C@H]4C=O)[C@@H]2CC[C@@H]1[C@H]3OC(=O)CCCC(=O)Oc1ccc(-c2cc(=S)ss2)cc1`, the IC50 is over 50 µM.

For `C=C1C(=O)[C@]23[C@H](OC(=O)c4ccccc4C(=O)Oc4ccc(-c5cc(=S)ss5)cc4)[C@H]1CC[C@H]2[C@@]12CO[C@]3(O)[C@@H](O)[C@@H]1C(C)(C)CC[C@@H]2OC(C)=O`, the 50% inhibitory concentration (IC50) was over 50 µM.

Regarding `O=C(O)CCCCC1CCSS1` (stereo not drawn) [LIPOIC ACID, ALPHA], the IC50 is over 50 µM.

On to `Oc1ccc(-c2cc(=S)ss2)cc1`, for which the IC50 was over 50 µM.

System in a further assay: not listed separately
Description: Induction of H2S generation in PBS containing Na2S and MB+ cocktail in presence of TCEP/L-cysteine measured at 15 to 20 mins after 20 mins compound incubation by methylene blue dye based UV-Vis spectrophotometric method. Type of assay: functional.
Details: not given
The procedure, abridged:
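Na2S standards (5–150 μM) in sodium phosphate buffer reacted 20 min at room temperature with methylene blue cocktail (FeCl3/HCl, N,N-dimethyl-1,4-phenylenediamine/HCl, Zn(OAc)2) to build a 670 nm calibration curve. Compounds from 40 mM THF stock added to phosphate buffer with 1 mM TCEP or L-cysteine. Aliquots taken into the cocktail at set times, incubated 20 min, read at 670 nm. Mean of three experiments.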
Take `C=C1C(=O)[C@@]23C(=O)OC[C@]4(C(=O)CCC(C)(C)[C@H]4C=O)[C@@H]2CC[C@@H]1[C@H]3OC(=O)CCCCC1CCSS1` (stereo partly drawn): the result was Active.

On to `C=C1C(=O)[C@@]23C(=O)OC[C@]4([C@@H](OC(C)=O)CCC(C)(C)[C@H]4C=O)[C@@H]2CC[C@@H]1[C@H]3OC(=O)CCCC(=O)Oc1ccc(-c2cc(=S)ss2)cc1`, for which the result was Active.

For `C=C1C(=O)[C@]23[C@H](OC(=O)c4ccccc4C(=O)Oc4ccc(-c5cc(=S)ss5)cc4)[C@H]1CC[C@H]2[C@@]12CO[C@]3(O)[C@@H](O)[C@@H]1C(C)(C)CC[C@@H]2OC(C)=O`, the outcome was Active.

The subject of the next assay is PBMC. Briefly: Cytotoxicity against human PBMC assessed as reduction in cell viability after 72 hrs by MTT assay. The format is cell-based.
Details: not given
The procedure, abridged: as §1
Turning to `C=C1C(=O)[C@@]23C(=O)OC[C@]4(C(=O)CCC(C)(C)[C@H]4C=O)[C@@H]2CC[C@@H]1[C@H]3OC(=O)CCCCC1CCSS1` (stereo partly drawn), the IC50 was over 50 µM.

On to `C=C1C(=O)[C@@]23C(=O)OC[C@]4([C@@H](OC(C)=O)CCC(C)(C)[C@H]4C=O)[C@@H]2CC[C@@H]1[C@H]3OC(=O)CCCC(=O)Oc1ccc(-c2cc(=S)ss2)cc1`, for which the half-maximal inhibitory concentration (IC50) amounted to 30.7 µM.

Consider `C=C1C(=O)[C@]23[C@H](OC(=O)c4ccccc4C(=O)Oc4ccc(-c5cc(=S)ss5)cc4)[C@H]1CC[C@H]2[C@@]12CO[C@]3(O)[C@@H](O)[C@@H]1C(C)(C)CC[C@@H]2OC(C)=O`, for which the IC50 was found to be 39.5 µM.

As for `O=C(O)CCCCC1CCSS1` (stereo not drawn) [LIPOIC ACID, ALPHA], the 50% inhibitory concentration (IC50) is over 50 µM.

As to `Oc1ccc(-c2cc(=S)ss2)cc1`, the IC50 was over 50 µM.

Source of the values: ChEMBL document CHEMBL4364267, “Hydrogen sulfide donating ent-kaurane and spirolactone-type 6,7-seco-ent-kaurane derivatives: Design, synthesis and antiproliferative properties” (Eur J Med Chem, 2019).
